From ChEMBL document CHEMBL4689842, “EUbOPEN Chemogenomics Library wave 1” (2021)

System: Fibroblast
Assay: Multiplex assay against human fibroblast
Assay type: toxicity, cell-based
Procedure, shortened: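 Cells were classed with CellPathfinder machine-learning gating, first as Hoechst high-intensity objects or normal cells, then (normal cells) as healthy, pyknosed or fragmented nuclei, and finally (pyknosed cells) as mitotic or apoptotic. Staining of live cells at seeding used Hoechst33342, BioTracker Green Microtubule Cytoskeleton Dye, MitoTracker Red and Annexin V Alexa Fluor 680, with imaging on a CQ1 microscope at 37°C and 5% CO2 after compound addition. Tubulin, mitochondrial-mass and membrane-permeability phenotypes are per cents of healthy-nucleus cells.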

[1] = 12 h, 1 µM, compound concentration 1 uM, replicate 1
[2] = 12 h, 1 µM, compound concentration 1 uM, replicate 2
[3] = 12 h, 10 µM, compound concentration 10 uM, replicate 1
[4] = 12 h, 10 µM, compound concentration 10 uM, replicate 2
[5] = 24 h, 1 µM, compound concentration 1 uM, replicate 1
[6] = 24 h, 1 µM, compound concentration 1 uM, replicate 2
[7] = 24 h, 10 µM, compound concentration 10 uM, replicate 1
[8] = 24 h, 10 µM, compound concentration 10 uM, replicate 2
[9] = 48 h, 1 µM, compound concentration 1 uM, replicate 1
[10] = 48 h, 1 µM, compound concentration 1 uM, replicate 2
[11] = 48 h, 10 µM, compound concentration 10 uM, replicate 1
[12] = 48 h, 10 µM, compound concentration 10 uM, replicate 2

## CC(C)c1cc(Nc2nc(N3CCC[C@H](N)C3)ncc2C(N)=O)cc(C(C)C)n1
[1]
  Population Apoptotic (%): 57%
  Population Fragmented Nuclei (%): 33%
  Population Healthy Nuclei (%): 36%
  Population Hoechst High Intensity Objects (%): 13%
  Population Membrane Permeable-Phenotype (%): 22%
  Population Mitochondria Different-Phenotype (%): 22%
  Population Mitotic Cells (%): 42%
  Population Normal (%): 86%
  Population Pyknosed Nuclei (%): 30%
  Population Tubulin-Different-Phenotype (%): 82%
  Total Cell Count: 127
[2]
  Population Apoptotic (%): 44%
  Population Fragmented Nuclei (%): 12%
  Population Healthy Nuclei (%): 75%
  Population Hoechst High Intensity Objects (%): 9%
  Population Membrane Permeable-Phenotype (%): 16%
  Population Mitochondria Different-Phenotype (%): 92%
  Population Mitotic Cells (%): 55%
  Population Normal (%): 90%
  Population Pyknosed Nuclei (%): 12%
  Population Tubulin-Different-Phenotype (%): 96%
  Total Cell Count: 82
[3]
  Population Apoptotic (%): 59%
  Population Fragmented Nuclei (%): 30%
  Population Healthy Nuclei (%): 37%
  Population Hoechst High Intensity Objects (%): 28%
  Population Membrane Permeable-Phenotype (%): 34%
  Population Mitochondria Different-Phenotype (%): 30%
  Population Mitotic Cells (%): 40%
  Population Normal (%): 71%
  Population Pyknosed Nuclei (%): 31%
  Population Tubulin-Different-Phenotype (%): 76%
  Total Cell Count: 96
[4]
  Population Apoptotic (%): 65%
  Population Fragmented Nuclei (%): 19%
  Population Healthy Nuclei (%): 31%
  Population Hoechst High Intensity Objects (%): 14%
  Population Membrane Permeable-Phenotype (%): 100%
  Population Mitochondria Different-Phenotype (%): 93%
  Population Mitotic Cells (%): 34%
  Population Normal (%): 85%
  Population Pyknosed Nuclei (%): 48%
  Population Tubulin-Different-Phenotype (%): 100%
  Total Cell Count: 55
[5]
  Population Apoptotic (%): 48%
  Population Fragmented Nuclei (%): 30%
  Population Healthy Nuclei (%): 32%
  Population Hoechst High Intensity Objects (%): 25%
  Population Membrane Permeable-Phenotype (%): 17%
  Population Mitochondria Different-Phenotype (%): 14%
  Population Mitotic Cells (%): 51%
  Population Normal (%): 74%
  Population Pyknosed Nuclei (%): 36%
  Population Tubulin-Different-Phenotype (%): 77%
  Total Cell Count: 143
[6]
  Population Apoptotic (%): 26%
  Population Fragmented Nuclei (%): 10%
  Population Healthy Nuclei (%): 68%
  Population Hoechst High Intensity Objects (%): 5%
  Population Membrane Permeable-Phenotype (%): 30%
  Population Mitochondria Different-Phenotype (%): 96%
  Population Mitotic Cells (%): 73%
  Population Normal (%): 94%
  Population Pyknosed Nuclei (%): 20%
  Population Tubulin-Different-Phenotype (%): 94%
  Total Cell Count: 77
[7]
  Population Apoptotic (%): 63%
  Population Fragmented Nuclei (%): 26%
  Population Healthy Nuclei (%): 42%
  Population Hoechst High Intensity Objects (%): 25%
  Population Membrane Permeable-Phenotype (%): 17%
  Population Mitochondria Different-Phenotype (%): 44%
  Population Mitotic Cells (%): 36%
  Population Normal (%): 75%
  Population Pyknosed Nuclei (%): 31%
  Population Tubulin-Different-Phenotype (%): 82%
  Total Cell Count: 92
[8]
  Population Apoptotic (%): 84%
  Population Fragmented Nuclei (%): 23%
  Population Healthy Nuclei (%): 23%
  Population Hoechst High Intensity Objects (%): 17%
  Population Membrane Permeable-Phenotype (%): 100%
  Population Mitochondria Different-Phenotype (%): 90%
  Population Mitotic Cells (%): 16%
  Population Normal (%): 82%
  Population Pyknosed Nuclei (%): 53%
  Population Tubulin-Different-Phenotype (%): 100%
  Total Cell Count: 57
[9]
  Population Apoptotic (%): 70%
  Population Fragmented Nuclei (%): 29%
  Population Healthy Nuclei (%): 40%
  Population Hoechst High Intensity Objects (%): 37%
  Population Membrane Permeable-Phenotype (%): 34%
  Population Mitochondria Different-Phenotype (%): 7%
  Population Mitotic Cells (%): 30%
  Population Normal (%): 62%
  Population Pyknosed Nuclei (%): 29%
  Population Tubulin-Different-Phenotype (%): 68%
  Total Cell Count: 162
[10]
  Population Apoptotic (%): 42%
  Population Fragmented Nuclei (%): 33%
  Population Healthy Nuclei (%): 56%
  Population Hoechst High Intensity Objects (%): 33%
  Population Membrane Permeable-Phenotype (%): 9%
  Population Mitochondria Different-Phenotype (%): 1%
  Population Mitotic Cells (%): 57%
  Population Normal (%): 66%
  Population Pyknosed Nuclei (%): 10%
  Population Tubulin-Different-Phenotype (%): 58%
  Total Cell Count: 204
[11]
  Population Apoptotic (%): 95%
  Population Fragmented Nuclei (%): 43%
  Population Healthy Nuclei (%): 24%
  Population Hoechst High Intensity Objects (%): 32%
  Population Membrane Permeable-Phenotype (%): 66%
  Population Mitochondria Different-Phenotype (%): 13%
  Population Mitotic Cells (%): 5%
  Population Normal (%): 67%
  Population Pyknosed Nuclei (%): 32%
  Population Tubulin-Different-Phenotype (%): 66%
  Total Cell Count: 92
[12]
  Population Apoptotic (%): 80%
  Population Fragmented Nuclei (%): 27%
  Population Healthy Nuclei (%): 38%
  Population Hoechst High Intensity Objects (%): 31%
  Population Membrane Permeable-Phenotype (%): 19%
  Population Mitochondria Different-Phenotype (%): 58%
  Population Mitotic Cells (%): 19%
  Population Normal (%): 68%
  Population Pyknosed Nuclei (%): 33%
  Population Tubulin-Different-Phenotype (%): 55%
  Total Cell Count: 135
